From publication PMC6402543 (Nature, 2018)
≈ marks a conversion by molar mass, not a printed value. Read-outs that look alike come from different tables or passages of the source.

What was measured:
[1] = test system: L. donovani axenic amastigotes; assay: Cidal axenic amastigote assay; format: cell-based; conditions: Leishmania donovani, read-out: Cidal axenic EC50
THP-1 cells = assay: THP-1 host cell toxicity in the intra-macrophage assay; format: cell-based; conditions: Homo sapiens, THP-1, read-out: THP-1 EC50
[2] = test system: L. donovani clinical isolates (LV9, SUKA 001, BHU1, DD8); format: cell-based, Leishmania donovani
[3] = test system: L. donovani promastigotes (LdBOB); assay: Promastigote drug sensitivity assay; format: cell-based, Leishmania donovani; conditions: for EC50: Leishmania donovani
[4] = test system: L. donovani intramacrophage amastigotes (INMAC); assay: Intra macrophage drug sensitivity assay; format: cell-based, Leishmania donovani; conditions: 5 RES clone 1 vs WT intramacrophage amastigotes
[5] = test system: L. donovani axenic amastigotes; assay: Rate-of-kill of axenic amastigotes; format: cell-based, Leishmania donovani
[6] = test system: L. donovani promastigotes (LdBOB); assay: Cell cycle analysis; format: cell-based, Leishmania donovani; conditions: 5x EC50 for 8 h
[7] = Solubility in simulated physiological media; format: physicochemical; conditions: fed simulated intestinal fluid (FeSSIF), pH 6.5
Stability in microsomes [8] = format: in vitro ADME, mouse (CD1); conditions: Mouse; 0.5 μM
Procedure, shortened: (§1)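 Liver microsomes of each stated species were incubated with test compound at 0.5 µM. Intrinsic clearance (Cli) is reported in mL/min/g tissue.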

Stability in microsomes [9] = format: in vitro ADME, rat (Sprague Dawley); conditions: Rat; 0.5 μM
Procedure, shortened: as §1

Stability in microsomes [10] = format: in vitro ADME, dog (beagle); conditions: Dog; 0.5 μM
Procedure, shortened: as §1

Stability in microsomes [11] = format: in vitro ADME; conditions: Human; 0.5 μM
Procedure, shortened: as §1

Stability in hepatocytes [12] = format: in vitro ADME, mouse (CD1); conditions: Mouse; 0.5 μM
Procedure, shortened: (§2)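 Test compound was incubated with hepatocytes of the stated species at 0.5 µM. The read-out is intrinsic clearance (Cli), expressed as mL/min/g tissue.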

Stability in hepatocytes [13] = format: in vitro ADME, rat (Sprague Dawley); conditions: Rat; 0.5 μM
Procedure, shortened: as §2

Stability in hepatocytes [14] = format: in vitro ADME, dog (beagle); conditions: Dog; 0.5 μM
Procedure, shortened: as §2

Stability in hepatocytes [15] = format: in vitro ADME; conditions: Human; 0.5 μM
Procedure, shortened: as §2

Mouse pharmacokinetics = format: in vivo, Mouse (male, CD1); conditions: for F% based on AUC(0-inf): mouse
Rat pharmacokinetics = format: in vivo, Rat (male, SD)
[16] = test system: L. donovani amastigotes (LV9); assay: In vivo efficacy, mouse model of VL; set-up: species or system Leishmania donovani; conditions: 25 mg/kg bid, 10 days, oral
Procedure, shortened: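 Each treatment arm used 5 mice. Regimens were dosed once daily (uid) or twice daily (bid) for 5 or 10 days, and bid dosing for 10 days was run over a dose range. Parasite burden was scored as Leishman Donovan Units: amastigotes per 500 nucleated cells multiplied by organ weight in g. Read-out was reduction in parasite load.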

[17] = Rat 7-day repeat dose oral toxicology; format: in vivo, rat (male Wistar Han); conditions: all doses tested
[18] = Non-GLP preclinical assessment of cardiovascular effects and genotoxicity
[19] = test system: L. donovani amastigotes (LV9); conditions: uid; cited from earlier work
[20] = male, CD1, mouse, whole blood, iv, 1 mg/kg
[21] = male, CD1, mouse, whole blood, po, 10 mg/kg
[22] = male, CD1, mouse, whole blood, po, 100 mg/kg
[23] = male, CD1, mouse, whole blood, po, 300 mg/kg
[24] = male, Sprague Dawley, whole blood, iv, 1 mg/kg
[25] = male, Sprague Dawley, whole blood, po, 10 mg/kg
[26] = male, Sprague Dawley, whole blood, po, 100 mg/kg
[27] = male, Sprague Dawley, whole blood, po, 300 mg/kg

SMILES: C[C@H]1CN(c2n[nH]c3nc(N[C@H]4CC[C@H](NS(=O)(=O)CCC(F)(F)F)CC4)ncc23)CCO1 [Compound 7]
- EC50 [1]: 0.1 µM
- EC50 (THP-1 cells): > 50 µM
- Variation in potency against a panel of Leishmania clinical-derived lines [2]: less than 10 fold
- Fold ([3]; 4-resistant clone 1, fold resistance vs wild type): 20
- Fold ([3]; 4-resistant clone 2, fold resistance vs wild type): 24
- Fold ([3]; 4-resistant clone 3, fold resistance vs wild type): 48
- Fold ([3]; 5-resistant clone 1, fold resistance vs wild type): 41
- Fold ([3]; 5-resistant clone 2, fold resistance vs wild type): 35
- Fold ([3]; 5-resistant clone 3, fold resistance vs wild type): 22
- EC50 relative to WT ([3]; CRK12MUT and CYC9 co-overexpressing): ~ 6 fold
- EC50 relative to WT ([3]; CRK12MUT overexpressing): ~ 3.4 fold
- EC50 relative to WT ([3]; CRK12WT and CYC9 co-overexpressing): ~ 3 fold
- EC50 ([3]; read-out: pEC50 (SD), 4-resistant clone 1 promastigotes (converted)): 1.58 µM
- EC50 ([3]; read-out: pEC50 (SD), 4-resistant clone 2 promastigotes (converted)): 2 µM
- EC50 ([3]; read-out: pEC50 (SD), 4-resistant clone 3 promastigotes (converted)): 3.98 µM
- EC50 ([3]; read-out: pEC50 (SD), 5-resistant clone 1 promastigotes (converted)): 3.16 µM
- EC50 ([3]; read-out: pEC50 (SD), 5-resistant clone 2 promastigotes (converted)): 3.16 µM
- EC50 ([3]; read-out: pEC50 (SD), 5-resistant clone 3 promastigotes (converted)): 2 µM
- EC50 ([3]; read-out: pEC50 (SD), Wild type (Age-matched) promastigotes (converted)): 0.0501 µM
- EC50 ([3]; read-out: pEC50 (SD), Wild type (Start clone) promastigotes (converted)): 0.0794 µM
- Fold ([3]; Wild type (Age-matched) promastigotes, fold vs wild type): 1
- Fold ([3]; Wild type (Start clone) promastigotes, fold vs wild type): 1
- Fold difference [4]: 5
- Time at which compound was cytocidal ([5]; 0.2 μM): 96 h
- Time at which compound was cytocidal ([5]; 1.8 μM): 48 h
- Effect on cell-cycle progression [6]: accumulation of cells in G1 and in G2/M and a decrease in the proportion of cells in S phase
- solubility at 4 h [7]: 0.025 mg/mL (≈ 50.9 µM)
- Microsomes Cli (Stability in microsomes [8]): 0.52 mL/min/g tissue
- Microsomes Cli (Stability in microsomes [9]): <0.5 mL/min/g tissue
- Microsomes Cli (Stability in microsomes [10]): <0.4 mL/min/g tissue
- Microsomes Cli (Stability in microsomes [11]): 0.71 mL/min/g tissue
- Hepatocytes Cli (Stability in hepatocytes [12]): 0.84 mL/min/g tissue
- Hepatocytes Cli (Stability in hepatocytes [13]): 0.77 mL/min/g tissue
- Hepatocytes Cli (Stability in hepatocytes [14]): 0.31 mL/min/g tissue
- Hepatocytes Cli (Stability in hepatocytes [15]): 0.5 mL/min/g tissue
- AUC(0-inf) (Mouse pharmacokinetics; [20]): 0.104 ± 0.026 µg·h/mL
- Vd (Mouse pharmacokinetics; [20]): 4 ± 0.5 L/kg
- clearance (Mouse pharmacokinetics; [20]): 10.1 ± 3 L/h/kg
- half-life (Mouse pharmacokinetics; [20]): 0.3 ± 0.04 h
- AUC(0-inf) (Mouse pharmacokinetics; [21]): 1.46 ± 0.362 µg·h/mL
- Cmax (Mouse pharmacokinetics; [21]): 0.561 ± 0.148 µg/mL
- Tmax (Mouse pharmacokinetics; [21]): 2 h
- AUC(0-inf) (Mouse pharmacokinetics; [22]): 39.4 ± 23.8 µg·h/mL
- Cmax (Mouse pharmacokinetics; [22]): 8.81 ± 1.97 µg/mL
- Tmax (Mouse pharmacokinetics; [22]): 3 h
- AUC(0-inf) (Mouse pharmacokinetics; [23]): 66.2 µg·h/mL
- Cmax (Mouse pharmacokinetics; [23]): 11.4 ± 4.21 µg/mL
- Tmax (Mouse pharmacokinetics; [23]): 5 h
- F% based on AUC(0-inf) (Mouse pharmacokinetics; oral 10 mg/kg): >100%
- F% based on AUC(0-inf) (Mouse pharmacokinetics; oral 100 mg/kg): >100%
- F% based on AUC(0-inf) (Mouse pharmacokinetics; oral 300 mg/kg): >100%
- AUC(0-inf) (Rat pharmacokinetics; [24]): 1.51 ± 0.782 µg·h/mL
- Vd (Rat pharmacokinetics; [24]): 0.4 ± 0.1 L/kg
- clearance (Rat pharmacokinetics; [24]): 0.84 ± 0.54 L/h/kg
- half-life (Rat pharmacokinetics; [24]): 0.4 ± 0.2 h
- AUC(0-inf) (Rat pharmacokinetics; [25]): 6.48 ± 2.49 µg·h/mL
- Cmax (Rat pharmacokinetics; [25]): 1.04 ± 0.261 µg/mL
- Tmax (Rat pharmacokinetics; [25]): 2 h
- AUC(0-inf) (Rat pharmacokinetics; [26]): 61.2 ± 23.6 µg·h/mL
- Cmax (Rat pharmacokinetics; [26]): 8.47 ± 3.75 µg/mL
- Tmax (Rat pharmacokinetics; [26]): 7.3 h
- AUC(0-inf) (Rat pharmacokinetics; [27]): 136 ± 24.8 µg·h/mL
- Cmax (Rat pharmacokinetics; [27]): 14.8 ± 2.68 µg/mL
- Tmax (Rat pharmacokinetics; [27]): 7.3 h
- F% based on AUC(0-inf) (Rat pharmacokinetics; oral 10 mg/kg): 46 ±18%
- F% based on AUC(0-inf) (Rat pharmacokinetics; oral 100 mg/kg): 40 ± 15%
- F% based on AUC(0-inf) (Rat pharmacokinetics; oral 300 mg/kg): 51 ± 22%
- Reduction in parasite load [16]: 99%
- Adverse effects (clinical chemistry and histopathology) [17]: no significant adverse effects
- Cardiovascular effects and genotoxicity [18]: did not reveal any issues that would prevent further development

SMILES: CCCCCCCCCCCCCCCCOP(=O)([O-])OCC[N+](C)(C)C [miltefosine]
- ED90 in a mouse model [19]: 27 mg/kg
